Results reported in ChEMBL document CHEMBL5303300, “EUbOPEN Chemogenomics Library - Multiplex” (2023).
Where “and” joins values, the source holds several entries; their conditions need not be identical. Equal values may be shown once.

System: HEK-293T
Test: Multiplex assay against HEK293T
Format: toxicity, cell-based
Conditions: human, number of replicates 2
How it was run: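 Values for tubulin, mitochondrial-mass and membrane-permeability phenotypes are per cents of cells with healthy nuclei. These cells were identified by CellPathfinder machine-learning gating of live cells that had been stained at seeding with Hoechst33342, BioTracker Green Microtubule Cytoskeleton Dye, MitoTracker Red and Annexin V Alexa Fluor 680 and imaged on a CQ1 microscope at 37°C and 5% CO2 after compound addition. The gating first set Hoechst high-intensity objects apart from normal cells, then split normal cells into healthy, pyknosed or fragmented nuclei, and pyknosed cells into mitotic or apoptotic.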

[1] = 12 h, 1 µM, compound concentration 1 uM
[2] = 12 h, 10 µM, compound concentration 10 uM
[3] = 24 h, 1 µM, compound concentration 1 uM
[4] = 24 h, 10 µM, compound concentration 10 uM
[5] = 48 h, 1 µM, compound concentration 1 uM
[6] = 48 h, 10 µM, compound concentration 10 uM

CNC(=O)c1c(F)cccc1Nc1nc(Nc2cc3c(cc2OC)CCN3C(=O)CN(C)C)nc2[nH]ccc12
Population Apoptotic (%) [1]: 62% and 55%
Population Fragmented Nuclei (%) [1]: 4% and 2%
Population Healthy Nuclei (%) [1]: 82% and 86%
Population Hoechst High Intensity Objects (%) [1]: 12%
Population Membrane Permeable-Phenotype (%) [1]: 1% and 0%
Population Mitochondria Different-Phenotype (%) [1]: 46% and 51%
Population Mitotic Cells (%) [1]: 37% and 44%
Population Normal (%) [1]: 87%
Population Pyknosed Nuclei (%) [1]: 13% and 10%
Population Tubulin-Different-Phenotype (%) [1]: 81% and 83%
Total Cell Count [1]: 326 and 308
Population Apoptotic (%) [2]: 45% and 56%
Population Fragmented Nuclei (%) [2]: 7%
Population Healthy Nuclei (%) [2]: 75% and 73%
Population Hoechst High Intensity Objects (%) [2]: 44% and 47%
Population Membrane Permeable-Phenotype (%) [2]: 4% and 2%
Population Mitochondria Different-Phenotype (%) [2]: 66% and 59%
Population Mitotic Cells (%) [2]: 54% and 44%
Population Normal (%) [2]: 55% and 52%
Population Pyknosed Nuclei (%) [2]: 17% and 19%
Population Tubulin-Different-Phenotype (%) [2]: 94% and 93%
Total Cell Count [2]: 246 and 244
Population Apoptotic (%) [3]: 40% and 83%
Population Fragmented Nuclei (%) [3]: 9% and 7%
Population Healthy Nuclei (%) [3]: 84% and 88%
Population Hoechst High Intensity Objects (%) [3]: 12% and 9%
Population Membrane Permeable-Phenotype (%) [3]: 0%
Population Mitochondria Different-Phenotype (%) [3]: 34% and 30%
Population Normal (%) [3]: 87% and 90%
Population Pyknosed Nuclei (%) [3]: 5% and 4%
Population Tubulin-Different-Phenotype (%) [3]: 81% and 79%
Total Cell Count [3]: 390 and 332
Population Apoptotic (%) [4]: 37% and 38%
Population Fragmented Nuclei (%) [4]: 6%
Population Healthy Nuclei (%) [4]: 79% and 80%
Population Hoechst High Intensity Objects (%) [4]: 37% and 45%
Population Membrane Permeable-Phenotype (%) [4]: 8% and 4%
Population Mitochondria Different-Phenotype (%) [4]: 45% and 40%
Population Mitotic Cells (%) [4]: 62% and 61%
Population Normal (%) [4]: 62% and 54%
Population Pyknosed Nuclei (%) [4]: 14% and 12%
Population Tubulin-Different-Phenotype (%) [4]: 93% and 94%
Total Cell Count [4]: 266 and 259
Population Apoptotic (%) [5]: 25% and 66%
Population Fragmented Nuclei (%) [5]: 16% and 11%
Population Healthy Nuclei (%) [5]: 80% and 86%
Population Hoechst High Intensity Objects (%) [5]: 21% and 30%
Population Membrane Permeable-Phenotype (%) [5]: 1%
Population Mitochondria Different-Phenotype (%) [5]: 4% and 8%
Population Mitotic Cells (%) [5]: 75% and 33%
Population Normal (%) [5]: 78% and 69%
Population Pyknosed Nuclei (%) [5]: 2% and 1%
Population Tubulin-Different-Phenotype (%) [5]: 63% and 69%
Total Cell Count [5]: 741 and 531
Population Apoptotic (%) [6]: 57% and 71%
Population Fragmented Nuclei (%) [6]: 9%
Population Healthy Nuclei (%) [6]: 80% and 77%
Population Hoechst High Intensity Objects (%) [6]: 29% and 35%
Population Membrane Permeable-Phenotype (%) [6]: 5% and 7%
Population Mitochondria Different-Phenotype (%) [6]: 18% and 11%
Population Mitotic Cells (%) [6]: 42% and 28%
Population Normal (%) [6]: 70% and 64%
Population Pyknosed Nuclei (%) [6]: 9% and 13%
Population Tubulin-Different-Phenotype (%) [6]: 87%
Total Cell Count [6]: 402 and 414

COc1ccc(-c2cc3c(C)nc(N)nc3n([C@H]3CC[C@H](OCCO)CC3)c2=O)cn1 [PF-04691502]
Population Apoptotic (%) [1]: 74% and 67%
Population Fragmented Nuclei (%) [1]: 3% and 2%
Population Healthy Nuclei (%) [1]: 86% and 87%
Population Hoechst High Intensity Objects (%) [1]: 12% and 13%
Population Membrane Permeable-Phenotype (%) [1]: 0% and 2%
Population Mitochondria Different-Phenotype (%) [1]: 36% and 56%
Population Mitotic Cells (%) [1]: 25% and 32%
Population Normal (%) [1]: 87% and 86%
Population Pyknosed Nuclei (%) [1]: 10%
Population Tubulin-Different-Phenotype (%) [1]: 60% and 67%
Total Cell Count [1]: 425 and 310
Population Apoptotic (%) [2]: 73% and 71%
Population Fragmented Nuclei (%) [2]: 7% and 3%
Population Healthy Nuclei (%) [2]: 69% and 75%
Population Hoechst High Intensity Objects (%) [2]: 24% and 19%
Population Membrane Permeable-Phenotype (%) [2]: 1% and 5%
Population Mitochondria Different-Phenotype (%) [2]: 80% and 72%
Population Mitotic Cells (%) [2]: 26% and 28%
Population Normal (%) [2]: 75% and 80%
Population Pyknosed Nuclei (%) [2]: 23% and 21%
Population Tubulin-Different-Phenotype (%) [2]: 77% and 78%
Total Cell Count [2]: 170 and 187
Population Apoptotic (%) [3]: 71% and 78%
Population Fragmented Nuclei (%) [3]: 7%
Population Healthy Nuclei (%) [3]: 76% and 81%
Population Hoechst High Intensity Objects (%) [3]: 24% and 20%
Population Membrane Permeable-Phenotype (%) [3]: 1%
Population Mitochondria Different-Phenotype (%) [3]: 40% and 55%
Population Mitotic Cells (%) [3]: 28% and 21%
Population Normal (%) [3]: 75% and 79%
Population Pyknosed Nuclei (%) [3]: 16% and 10%
Population Tubulin-Different-Phenotype (%) [3]: 64% and 68%
Total Cell Count [3]: 314 and 266
Population Apoptotic (%) [4]: 66% and 60%
Population Fragmented Nuclei (%) [4]: 9% and 7%
Population Healthy Nuclei (%) [4]: 70% and 77%
Population Hoechst High Intensity Objects (%) [4]: 26% and 30%
Population Membrane Permeable-Phenotype (%) [4]: 2% and 0%
Population Mitochondria Different-Phenotype (%) [4]: 72% and 61%
Population Mitotic Cells (%) [4]: 33% and 40%
Population Normal (%) [4]: 73% and 69%
Population Pyknosed Nuclei (%) [4]: 20% and 14%
Population Tubulin-Different-Phenotype (%) [4]: 79% and 69%
Total Cell Count [4]: 163 and 192
Population Apoptotic (%) [5]: 70% and 77%
Population Fragmented Nuclei (%) [5]: 9% and 10%
Population Healthy Nuclei (%) [5]: 69% and 65%
Population Hoechst High Intensity Objects (%) [5]: 28% and 27%
Population Membrane Permeable-Phenotype (%) [5]: 0% and 1%
Population Mitochondria Different-Phenotype (%) [5]: 42% and 44%
Population Mitotic Cells (%) [5]: 29% and 22%
Population Normal (%) [5]: 71% and 72%
Population Pyknosed Nuclei (%) [5]: 20% and 24%
Population Tubulin-Different-Phenotype (%) [5]: 69% and 75%
Total Cell Count [5]: 275 and 280
Population Apoptotic (%) [6]: 70% and 64%
Population Fragmented Nuclei (%) [6]: 14% and 18%
Population Healthy Nuclei (%) [6]: 74%
Population Hoechst High Intensity Objects (%) [6]: 31% and 28%
Population Membrane Permeable-Phenotype (%) [6]: 0% and 1%
Population Mitochondria Different-Phenotype (%) [6]: 40% and 27%
Population Mitotic Cells (%) [6]: 30% and 35%
Population Normal (%) [6]: 68% and 71%
Population Pyknosed Nuclei (%) [6]: 10% and 6%
Population Tubulin-Different-Phenotype (%) [6]: 61% and 50%
Total Cell Count [6]: 273 and 293

CN(C)CC#Cc1ccc2[nH]c3c(c2c1)-c1nc(N)ncc1CCC3
Population Apoptotic (%) [1]: 52%
Population Fragmented Nuclei (%) [1]: 2% and 4%
Population Healthy Nuclei (%) [1]: 81% and 82%
Population Hoechst High Intensity Objects (%) [1]: 11% and 14%
Population Membrane Permeable-Phenotype (%) [1]: 8%
Population Mitochondria Different-Phenotype (%) [1]: 31% and 24%
Population Mitotic Cells (%) [1]: 47%
Population Normal (%) [1]: 89% and 85%
Population Pyknosed Nuclei (%) [1]: 16% and 12%
Population Tubulin-Different-Phenotype (%) [1]: 96%
Total Cell Count [1]: 491 and 406
Population Apoptotic (%) [2]: 52% and 44%
Population Fragmented Nuclei (%) [2]: 3%
Population Healthy Nuclei (%) [2]: 73%
Population Hoechst High Intensity Objects (%) [2]: 12%
Population Membrane Permeable-Phenotype (%) [2]: 5% and 4%
Population Mitochondria Different-Phenotype (%) [2]: 28% and 23%
Population Mitotic Cells (%) [2]: 47% and 55%
Population Normal (%) [2]: 87%
Population Pyknosed Nuclei (%) [2]: 22% and 23%
Population Tubulin-Different-Phenotype (%) [2]: 93% and 96%
Total Cell Count [2]: 350 and 360
Population Apoptotic (%) [3]: 50% and 63%
Population Fragmented Nuclei (%) [3]: 6% and 8%
Population Healthy Nuclei (%) [3]: 83% and 80%
Population Hoechst High Intensity Objects (%) [3]: 11%
Population Membrane Permeable-Phenotype (%) [3]: 14% and 19%
Population Mitochondria Different-Phenotype (%) [3]: 11% and 8%
Population Mitotic Cells (%) [3]: 49% and 36%
Population Normal (%) [3]: 88%
Population Pyknosed Nuclei (%) [3]: 9% and 11%
Population Tubulin-Different-Phenotype (%) [3]: 97% and 95%
Total Cell Count [3]: 646 and 621
Population Apoptotic (%) [4]: 50% and 55%
Population Fragmented Nuclei (%) [4]: 3% and 5%
Population Healthy Nuclei (%) [4]: 75% and 77%
Population Hoechst High Intensity Objects (%) [4]: 16% and 11%
Population Membrane Permeable-Phenotype (%) [4]: 8% and 5%
Population Mitochondria Different-Phenotype (%) [4]: 12% and 9%
Population Mitotic Cells (%) [4]: 50% and 44%
Population Normal (%) [4]: 83% and 88%
Population Pyknosed Nuclei (%) [4]: 20% and 16%
Population Tubulin-Different-Phenotype (%) [4]: 88% and 94%
Total Cell Count [4]: 381 and 452
Population Apoptotic (%) [5]: 54% and 48%
Population Fragmented Nuclei (%) [5]: 17%
Population Healthy Nuclei (%) [5]: 78% and 77%
Population Hoechst High Intensity Objects (%) [5]: 13% and 9%
Population Membrane Permeable-Phenotype (%) [5]: 34% and 42%
Population Mitochondria Different-Phenotype (%) [5]: 0%
Population Mitotic Cells (%) [5]: 45% and 51%
Population Normal (%) [5]: 86% and 90%
Population Pyknosed Nuclei (%) [5]: 4%
Population Tubulin-Different-Phenotype (%) [5]: 85% and 83%
Total Cell Count [5]: 1491 and 1520
Population Apoptotic (%) [6]: 47% and 50%
Population Fragmented Nuclei (%) [6]: 8% and 6%
Population Healthy Nuclei (%) [6]: 71% and 79%
Population Hoechst High Intensity Objects (%) [6]: 20% and 18%
Population Membrane Permeable-Phenotype (%) [6]: 9% and 11%
Population Mitochondria Different-Phenotype (%) [6]: 1% and 0%
Population Mitotic Cells (%) [6]: 52% and 49%
Population Normal (%) [6]: 79% and 81%
Population Pyknosed Nuclei (%) [6]: 19% and 13%
Population Tubulin-Different-Phenotype (%) [6]: 93% and 90%
Total Cell Count [6]: 505 and 520
